Results from ChEMBL document CHEMBL1123757, “Selective thromboxane synthetase inhibitors and antihypertensive agents. New derivatives of 4-hydrazino-5H-pyridazino[4,5-b]indole, 4-hydrazinopyridazino[4,5-a]indole, and related compounds” (J Med Chem, 1987).
Activity calls are given as the source filed them. No cut-off for these calls is given here.

Assays:
Cavia porcellus [1] = organism: Cavia porcellus; conditions: 50 mg/kg
Cavia porcellus [2] = organism: Cavia porcellus; conditions: 30 mg/kg
Homo sapiens [3] = organism: Homo sapiens; conditions: 10e-5 M
Rattus norvegicus [4] = test: Percent fall in systolic blood pressure, directly measured on carotid (iv on the jugular vein) of spontaneously hypertensive rats at 1 mg/kg after 5 minutes; format: functional, Artery
Summary of the method: (§1)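 Anesthetized (sodium pentobarbital, 70 mg/kg) male and female Okamoto SHR, 8 weeks old, 300–350 g. Given iv into the jugular vein in normal saline. Arterial pressure and cardiac rhythm are recorded directly from the carotid by polygraph at set times after dosing. Each is expressed as percent change from the pre-dose control value.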

Rattus norvegicus [5] = organism: Rattus norvegicus; conditions: Artery, 1 mg/kg
Cavia porcellus [6] = organism: Cavia porcellus; conditions: 100 mg/kg
Rattus norvegicus [7] = test: Antihypertensive activity in spontaneously hypertensive rats (SHR) measured by percentage fall in cardiac rhythm (CR) at 1 mg/kg administered intraperitoneally at 3 h; format: functional, Heart; conditions: route intraperitoneal
Summary of the method: (§2)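 Unanesthetized Okamoto-strain SHR, male and female, 8 weeks old, 300–350 g, systolic pressure ≥190 mmHg, heart rate 400–650 beats/min; five animals per dose. Given ip at 2.5 mL/kg, dissolved or suspended in normal saline or saline with 0.2% (carboxymethyl)cellulose and 1.0% Tween 80. Tail AP and CR recorded by mechanical transduction at set times; reported as percentage fall from control.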

Rattus norvegicus [8] = organism: Rattus norvegicus; conditions: Artery, 1 mg/kg; remark: listed apart in the source
Rattus norvegicus [9] = test: Antihypertensive activity in spontaneously hypertensive rats (SHR) measured by percentage fall in cardiac rhythm (CR) at 1 mg/kg administered intraperitoneally at 5 h; format: functional, Heart; conditions: route intraperitoneal
Summary of the method: as §2

Rattus norvegicus [10] = test: Antihypertensive activity in spontaneously hypertensive rats (SHR) measured by percentage fall in arterial pressure (AP) at 1 mg/kg administered intraperitoneally at 1 h; format: functional, Artery; conditions: route intraperitoneal
Summary of the method: as §2

Rattus norvegicus [11] = organism: Rattus norvegicus; conditions: Heart, 1 mg/kg
Homo sapiens [12] = organism: Homo sapiens; test: In vitro inhibition of platelet aggregation induced by ADP-II (PRP incubated for 5 minutes at 37 degree C) at 10e-5 M;No significance; format: functional
Summary of the method: (§3)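 Human venous blood anticoagulated with 3.8% sodium citrate (1:9). PRP from centrifugation at 800 rpm for 10 min at room temperature. Count adjusted with PPP to […]. Compound in saline with 10% ethylene glycol is added to PRP and incubated at 37 °C before the agonist. Agonists: ADP 2×10^-5 M, AA 0.6 mM, PGH2 2.8 μM, adrenaline 0.6 μM. Born absorbance aggregometry; n = 5.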

Cavia porcellus [13] = organism: Cavia porcellus; conditions: 30 mg/kg; remark: listed apart in the source
Rattus norvegicus [14] = organism: Rattus norvegicus; conditions: Heart, 1 mg/kg; remark: listed apart in the source
Rattus norvegicus [15] = test: Antihypertensive activity in spontaneously hypertensive rats (SHR) measured by percentage fall in arterial pressure (AP) at 1 mg/kg administered intraperitoneally at 24 h;No significance; format: functional, organism-based; parameters: dose 1 mg/kg; conditions: Artery
Summary of the method: as §2

Cavia porcellus [16] = organism: Cavia porcellus; conditions: 50 mg/kg; remark: listed apart in the source
Homo sapiens [17] = organism: Homo sapiens; test: In vitro inhibition of platelet aggregation induced by AA (PRP incubated for 60 minutes at 37 degree C) at 10e-5 M;No significance; format: functional
Summary of the method: as §3

Rattus norvegicus [18] = test: Antihypertensive activity in spontaneously hypertensive rats (SHR) measured by percentage fall in cardiac rhythm (CR) at 1 mg/kg administered intraperitoneally at 1 h; format: functional, Heart; conditions: route intraperitoneal
Summary of the method: as §2

Rattus norvegicus [19] = organism: Rattus norvegicus; conditions: Heart, 1 mg/kg; remark: listed apart in the source
Cavia porcellus [20] = test: Ex vivo inhibition of platelet aggregation induced by AA at 100 mg/kg; format: functional
Summary of the method: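 Fasted male or female guinea pigs (250–300 g, five per group) dosed orally in normal saline or saline with 0.2% (carboxymethyl)cellulose/1.0% Tween 80; controls given vehicle. Under ether, cardiac blood collected into 3.8% citrate. PRP adjusted to […] and aggregation induced by ADP (second wave) or AA, read by absorbance aggregometry. PGE2 and TXB2 measured by RIA.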

Rattus norvegicus [21] = test: Antihypertensive activity in spontaneously hypertensive rats (SHR) measured by percentage fall in arterial pressure (AP) at 1 mg/kg administered intraperitoneally at 3 h; format: functional, Artery; conditions: route intraperitoneal
Summary of the method: as §2

Rattus norvegicus [22] = test: Percent fall in systolic blood pressure, directly measured on carotid (iv on the jugular vein) of spontaneously hypertensive rats at 1 mg/kg after 30 minutes; format: functional, Artery
Summary of the method: as §1

Rattus norvegicus [23] = test: Percent fall in systolic blood pressure, directly measured on carotid (iv on the jugular vein) of spontaneously hypertensive rats at 1 mg/kg after 60 minutes; format: functional, Artery
Summary of the method: as §1

Homo sapiens [24] = organism: Homo sapiens; conditions: 10e-5 M; remark: listed apart in the source
Rattus norvegicus [25] = organism: Rattus norvegicus; conditions: Heart, 1 mg/kg; remark: listed apart in the source
Rattus norvegicus [26] = test: Percent fall in systolic blood pressure, directly measured on carotid (iv on the jugular vein) of spontaneously hypertensive rats at 1 mg/kg after 15 minutes; format: functional, Artery
Summary of the method: as §1

Rattus norvegicus [27] = test: Percent increase in cardiac rhythm, directly measured on carotid (iv on the jugular vein) of spontaneously hypertensive rats at 1 mg/kg after 30 minutes; conditions: Heart, 0.5 h, read-out: Inhibition
Rattus norvegicus [28] = test: Percent fall in systolic blood pressure, directly measured on carotid (iv on the jugular vein) of spontaneously hypertensive rats at 1 mg/kg after 120 minutes; format: functional, Artery
Summary of the method: as §1

Rattus norvegicus [29] = test: Percent fall in systolic blood pressure, directly measured on carotid (iv on the jugular vein) of spontaneously hypertensive rats at 1 mg/kg after 75 minutes; format: functional, Artery
Summary of the method: as §1

Cl.NNc1nncc2ccccc12 [HYDRALAZINE HYDROCHLORIDE]
inhibition (Cavia porcellus [1]): inactive
inhibition (Cavia porcellus [2]): inactive
Increase (Homo sapiens [3]): inactive
Decrease in blood pressure (Rattus norvegicus [4]): 40%
inhibition (Rattus norvegicus [5]): inactive
Inhibition % (Cavia porcellus [6]): inactive
Decrease in CR (Rattus norvegicus [7]): -5%
Decrease in blood pressure (Rattus norvegicus [8]): inactive
Decrease in CR (Rattus norvegicus [9]): -2%
Decrease in AP (Rattus norvegicus [10]): 20%
inhibition (Rattus norvegicus [11]): inactive
inhibition (Homo sapiens [12]): inactive
inhibition (Cavia porcellus [13]): inactive
inhibition (Rattus norvegicus [14]): inactive
Decrease in AP (Rattus norvegicus [15]): inactive
inhibition (Cavia porcellus [16]): inactive
inhibition (Homo sapiens [17]): inactive
Decrease in CR (Rattus norvegicus [18]): -7%
Decrease in blood pressure (Rattus norvegicus [19]): inactive
inhibition in vivo at 100 mg/kg (Cavia porcellus [20]): 75%
Decrease in AP (Rattus norvegicus [21]): 20%
Decrease in blood pressure (Rattus norvegicus [22]): 48%
Decrease in blood pressure (Rattus norvegicus [23]): 52%
inhibition (Homo sapiens [24]): inactive
Decrease in CR (Rattus norvegicus [25]): inactive
Decrease in blood pressure (Rattus norvegicus [26]): 48%
inhibition in vivo at 1 mg/kg (Rattus norvegicus [27]): 20%
Decrease in blood pressure (Rattus norvegicus [28]): 20%
Decrease in blood pressure (Rattus norvegicus [29]): 60%
